Data: ChEMBL document CHEMBL4765291, “Design, synthesis and biological evaluation of novel 3,4-dihydro-2(1H)-quinolinone derivatives as potential chitin synthase inhibitors and antifungal agents” (Eur J Med Chem, 2020)
In brackets after ≈: the same amount, converted by molar mass.

Tests used:
Candida tropicalis = test: Inhibition of Candida tropicalis ATCC 750 chitin synthase at 300 ug/ml using UDP-GlcNAc as substrate relative to control; settings: dose 300.0 µg/ml
Summary of the method: (§1)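 Chitin synthase prepared from C. tropicalis ATCC 750 by low- and high-speed centrifugation. DMSO stocks (10 mg/mL) diluted in 50 mM Tris-HCl pH 7.5; test concentrations 300–9.375 µg/mL. Chitin synthesized in WGA-coated wells, bound with WGA-HRP, washed, developed with TMB/H2O2, stopped with 2 M H2SO4, OD read. Duplicate; polyoxin B positive control.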

[1] = Inhibition of Candida tropicalis ATCC 750 chitin synthase using UDP-GlcNAc as substrate; summary of the method: as §1
Candida albicans [2] = test: Antifungal activity against Candida albicans ATCC 90023 incubated for 48 hrs by two-fold broth dilution analysis; assay type: functional
Summary of the method: (§2)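 Stock solutions in DMSO, diluted to 0.25–512 µg/mL; two-fold serial broth dilution in 96-well plates. Fungi grown on modified Sabouraud chloramphenicol agar (1% peptone, 2% glucose, […]). Incubated 48 h at 37 °C, then MIC (µg/mL) recorded. Fluconazole and polyoxin B as positive controls; each group tested in triplicate.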

Cryptococcus neoformans = test: Antifungal activity against Cryptococcus neoformans ATCC 32719 incubated for 48 hrs by two-fold broth dilution analysis; assay type: functional; summary of the method: as §2
Aspergillus flavus = test: Antifungal activity against Aspergillus flavus ATCC 16870 incubated for 48 hrs by two-fold broth dilution analysis; assay type: functional; summary of the method: as §2
Staphylococcus aureus [3] = test: Antibacterial activity against methicillin-resistant Staphylococcus aureus N. 315; assay type: functional
Summary of the method: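 Two-fold serial broth dilution in 96-well plates per national clinical standard; beef extract peptone medium (1% peptone, 0.3% beef extract, 0.5% NaCl, […]). Compounds from DMSO stock diluted to test concentrations; incubation 18–24 h. MIC recorded; each group tested independently in triplicate.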

Candida albicans [4] = test: Antifungal activity against Candida albicans ATCC 76615 incubated for 48 hrs by two-fold broth dilution analysis; assay type: functional; summary of the method: as §2
Aspergillus fumigatus = test: Antifungal activity against Aspergillus fumigatus GIMCC 3.19 incubated for 48 hrs by two-fold broth dilution analysis; assay type: functional; summary of the method: as §2
Staphylococcus aureus [5] = test: Antibacterial activity against Staphylococcus aureus ATCC 25923; assay type: functional
Summary of the method: (§3)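 Two-fold serial broth dilution in 96-well plates following National Committee standards; compounds tested at different concentrations. Medium: beef extract peptone (1% peptone, 0.3% beef extract, 0.5% NaCl). Incubation 18–24 h. MIC recorded; streptomycin and norfloxacin as control drugs; each group tested in triplicate.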

Bacillus subtilis = test: Antibacterial activity against Bacillus subtilis ATCC 6633; assay type: functional; summary of the method: as §3
Pseudomonas aeruginosa = test: Antibacterial activity against Pseudomonas aeruginosa ATCC 9027; assay type: functional; summary of the method: as §3
Proteus vulgaris = test: Antibacterial activity against Bacillus proteus ATCC 8427; assay type: functional; summary of the method: as §3
Escherichia coli = test: Antibacterial activity against Escherichia coli JM 109

With `O=C(/C=C/C(=O)NC1Cc2ccccc2NC1=O)Nc1ccc([N+](=O)[O-])cc1` (configuration not stated) the inhibition (Candida tropicalis) was 65.2%, the IC50 [1] was 350 µM and the MIC (Candida albicans [2]) was 2 µg/mL (≈ 5.26 µM). It also gave an MIC (Cryptococcus neoformans) of 8 µg/mL (≈ 21 µM), an MIC (Aspergillus flavus) of 2 µg/mL (≈ 5.26 µM) and an MIC (Staphylococcus aureus [3]) of 256 µg/mL (≈ 673 µM). For the same compound, the MIC (Candida albicans [4]) was 8 µg/mL (≈ 21 µM), the MIC (Aspergillus fumigatus) was 4 µg/mL (≈ 10.5 µM) and the MIC (Staphylococcus aureus [5]) was 128 µg/mL (≈ 337 µM). It also gave an MIC (Bacillus subtilis) of 256 µg/mL (≈ 673 µM), an MIC (Pseudomonas aeruginosa) of 512 µg/mL (≈ 1350 µM) and an MIC (Proteus vulgaris) of 256 µg/mL (≈ 673 µM). It also gave an MIC (Escherichia coli) of 256 µg/mL (≈ 673 µM).
`O=C(/C=C/C(=O)NC1Cc2ccccc2NC1=O)Nc1ccc(F)cc1` (configuration not stated) showed an inhibition (Candida tropicalis) of 51.2%, an IC50 [1] of 340 µM and an MIC (Candida albicans [2]) of 2 µg/mL (≈ 5.66 µM). The MIC (Cryptococcus neoformans) was 8 µg/mL (≈ 22.6 µM), the MIC (Aspergillus flavus) was 8 µg/mL (≈ 22.6 µM) and the MIC (Staphylococcus aureus [3]) was 512 µg/mL (≈ 1450 µM). It also gave an MIC (Candida albicans [4]) of 2 µg/mL (≈ 5.66 µM), an MIC (Aspergillus fumigatus) of 4 µg/mL (≈ 11.3 µM) and an MIC (Staphylococcus aureus [5]) of 128 µg/mL (≈ 362 µM). For the same compound, the MIC (Bacillus subtilis) was 512 µg/mL (≈ 1450 µM), the MIC (Pseudomonas aeruginosa) was 256 µg/mL (≈ 724 µM) and the MIC (Proteus vulgaris) was 256 µg/mL (≈ 724 µM). For the same compound, the MIC (Escherichia coli) was 256 µg/mL (≈ 724 µM).
Compound `O=C(/C=C/C(=O)NC1Cc2ccccc2NC1=O)Nc1ccc(Cl)cc1` (configuration not stated) has an inhibition (Candida tropicalis) of 50.5%, an MIC (Candida albicans [2]) of 2 µg/mL (≈ 5.41 µM) and an MIC (Cryptococcus neoformans) of 4 µg/mL (≈ 10.8 µM). For the same compound, the MIC (Aspergillus flavus) was 4 µg/mL (≈ 10.8 µM), the MIC (Staphylococcus aureus [3]) was 512 µg/mL (≈ 1380 µM) and the MIC (Candida albicans [4]) was 4 µg/mL (≈ 10.8 µM). It also gave an MIC (Aspergillus fumigatus) of 8 µg/mL (≈ 21.6 µM), an MIC (Staphylococcus aureus [5]) of 128 µg/mL (≈ 346 µM) and an MIC (Bacillus subtilis) of 256 µg/mL (≈ 692 µM). It also gave an MIC (Pseudomonas aeruginosa) of 512 µg/mL (≈ 1380 µM), an MIC (Proteus vulgaris) of 512 µg/mL (≈ 1380 µM) and an MIC (Escherichia coli) of 256 µg/mL (≈ 692 µM).
In the case of `CCn1cc(C(=O)O)c(=O)c2cc(F)c(N3CCNCC3)cc21` [NORFLOXACIN], the MIC (Staphylococcus aureus [3]) is reported as 4 µg/mL (≈ 12.5 µM), the MIC (Staphylococcus aureus [5]) is reported as 2 µg/mL (≈ 6.26 µM) and the MIC (Bacillus subtilis) is reported as 4 µg/mL (≈ 12.5 µM). It also gave an MIC (Pseudomonas aeruginosa) of 8 µg/mL (≈ 25.1 µM), an MIC (Proteus vulgaris) of 2 µg/mL (≈ 6.26 µM) and an MIC (Escherichia coli) of 8 µg/mL (≈ 25.1 µM).
For `O=C(/C=C/C(=O)NC1Cc2ccccc2NC1=O)Nc1cccc(Br)c1` (configuration not stated), the inhibition (Candida tropicalis) was 45.2%, the MIC (Candida albicans [2]) was 1 µg/mL (≈ 2.41 µM) and the MIC (Cryptococcus neoformans) was 32 µg/mL (≈ 77.2 µM). For the same compound, the MIC (Aspergillus flavus) was 4 µg/mL (≈ 9.66 µM), the MIC (Staphylococcus aureus [3]) was 512 µg/mL (≈ 1240 µM) and the MIC (Candida albicans [4]) was 2 µg/mL (≈ 4.83 µM). For the same compound, the MIC (Aspergillus fumigatus) was 4 µg/mL (≈ 9.66 µM), the MIC (Staphylococcus aureus [5]) was 128 µg/mL (≈ 309 µM) and the MIC (Bacillus subtilis) was 256 µg/mL (≈ 618 µM). For the same compound, the MIC (Pseudomonas aeruginosa) was 256 µg/mL (≈ 618 µM), the MIC (Proteus vulgaris) was 256 µg/mL (≈ 618 µM) and the MIC (Escherichia coli) was 256 µg/mL (≈ 618 µM).
Work on `O=C(/C=C/C(=O)NC1Cc2ccccc2NC1=O)Nc1ccccc1F` (configuration not stated) yielded an inhibition (Candida tropicalis) of 48.9%, an MIC (Candida albicans [2]) of 4 µg/mL (≈ 11.3 µM) and an MIC (Cryptococcus neoformans) of 16 µg/mL (≈ 45.3 µM). It also gave an MIC (Aspergillus flavus) of 8 µg/mL (≈ 22.6 µM), an MIC (Staphylococcus aureus [3]) of 512 µg/mL (≈ 1450 µM) and an MIC (Candida albicans [4]) of 8 µg/mL (≈ 22.6 µM). For the same compound, the MIC (Aspergillus fumigatus) was 1 µg/mL (≈ 2.83 µM), the MIC (Staphylococcus aureus [5]) was 256 µg/mL (≈ 724 µM) and the MIC (Bacillus subtilis) was 256 µg/mL (≈ 724 µM). The MIC (Pseudomonas aeruginosa) was 512 µg/mL (≈ 1450 µM), the MIC (Proteus vulgaris) was 512 µg/mL (≈ 1450 µM) and the MIC (Escherichia coli) was 512 µg/mL (≈ 1450 µM).
Compound `COc1ccc(NC(=O)/C=C/C(=O)NC2Cc3ccccc3NC2=O)cc1` (configuration not stated) has an inhibition (Candida tropicalis) of 74.6%, an IC50 [1] of 210 µM and an MIC (Candida albicans [2]) of 1 µg/mL (≈ 2.74 µM). The MIC (Cryptococcus neoformans) was 16 µg/mL (≈ 43.8 µM), the MIC (Aspergillus flavus) was 2 µg/mL (≈ 5.47 µM) and the MIC (Staphylococcus aureus [3]) was 256 µg/mL (≈ 701 µM). For the same compound, the MIC (Candida albicans [4]) was 2 µg/mL (≈ 5.47 µM), the MIC (Aspergillus fumigatus) was 4 µg/mL (≈ 10.9 µM) and the MIC (Staphylococcus aureus [5]) was 128 µg/mL (≈ 350 µM). For the same compound, the MIC (Bacillus subtilis) was 256 µg/mL (≈ 701 µM), the MIC (Pseudomonas aeruginosa) was 512 µg/mL (≈ 1400 µM) and the MIC (Proteus vulgaris) was 256 µg/mL (≈ 701 µM). It also gave an MIC (Escherichia coli) of 512 µg/mL (≈ 1400 µM).
`O=C(/C=C/C(=O)NC1Cc2ccccc2NC1=O)Nc1ccccc1Br` (configuration not stated) showed an inhibition (Candida tropicalis) of 39.9%, an MIC (Candida albicans [2]) of 2 µg/mL (≈ 4.83 µM) and an MIC (Cryptococcus neoformans) of 32 µg/mL (≈ 77.2 µM). The MIC (Aspergillus flavus) was 2 µg/mL (≈ 4.83 µM), the MIC (Staphylococcus aureus [3]) was 256 µg/mL (≈ 618 µM) and the MIC (Candida albicans [4]) was 4 µg/mL (≈ 9.66 µM). The MIC (Aspergillus fumigatus) was 8 µg/mL (≈ 19.3 µM), the MIC (Staphylococcus aureus [5]) was 128 µg/mL (≈ 309 µM) and the MIC (Bacillus subtilis) was 512 µg/mL (≈ 1240 µM). The MIC (Pseudomonas aeruginosa) was 512 µg/mL (≈ 1240 µM), the MIC (Proteus vulgaris) was 512 µg/mL (≈ 1240 µM) and the MIC (Escherichia coli) was 512 µg/mL (≈ 1240 µM).
In the case of `O=C(/C=C/C(=O)NC1Cc2ccccc2NC1=O)Nc1cccc2ccccc12` (configuration not stated), the inhibition (Candida tropicalis) is reported as 27.8%, the MIC (Candida albicans [2]) is reported as 2 µg/mL (≈ 5.19 µM) and the MIC (Cryptococcus neoformans) is reported as 4 µg/mL (≈ 10.4 µM). The MIC (Aspergillus flavus) was 8 µg/mL (≈ 20.8 µM), the MIC (Staphylococcus aureus [3]) was 256 µg/mL (≈ 664 µM) and the MIC (Candida albicans [4]) was 2 µg/mL (≈ 5.19 µM). It also gave an MIC (Aspergillus fumigatus) of 4 µg/mL (≈ 10.4 µM), an MIC (Staphylococcus aureus [5]) of 256 µg/mL (≈ 664 µM) and an MIC (Bacillus subtilis) of 256 µg/mL (≈ 664 µM). The MIC (Pseudomonas aeruginosa) was 256 µg/mL (≈ 664 µM), the MIC (Proteus vulgaris) was 256 µg/mL (≈ 664 µM) and the MIC (Escherichia coli) was 512 µg/mL (≈ 1330 µM).
For `O=C(/C=C/C(=O)NC1Cc2ccccc2NC1=O)Nc1ccccc1Cl` (configuration not stated), the inhibition (Candida tropicalis) was 46.7%, the MIC (Candida albicans [2]) was 2 µg/mL (≈ 5.41 µM) and the MIC (Cryptococcus neoformans) was 16 µg/mL (≈ 43.3 µM). The MIC (Aspergillus flavus) was 8 µg/mL (≈ 21.6 µM), the MIC (Staphylococcus aureus [3]) was 512 µg/mL (≈ 1380 µM) and the MIC (Candida albicans [4]) was 4 µg/mL (≈ 10.8 µM). For the same compound, the MIC (Aspergillus fumigatus) was 8 µg/mL (≈ 21.6 µM), the MIC (Staphylococcus aureus [5]) was 128 µg/mL (≈ 346 µM) and the MIC (Bacillus subtilis) was 512 µg/mL (≈ 1380 µM). The MIC (Pseudomonas aeruginosa) was 256 µg/mL (≈ 692 µM), the MIC (Proteus vulgaris) was 512 µg/mL (≈ 1380 µM) and the MIC (Escherichia coli) was 256 µg/mL (≈ 692 µM).
